Laboratory results published in ChEMBL document CHEMBL3351820, “Development of novel membrane active lipidated peptidomimetics active against drug resistant clinical isolates” (Bioorg Med Chem, 2014).
Values after ≈ are worked out from the molar mass of the structure shown. Where a SMILES comes first, the peptide text is derived from it. [ ]: non-standard residue; d: D form. The star is where a group is joined. Lauroyl = CCCCCCCCCCCC(=O)*; 3Abz = Nc1cccc(C(=O)O)c1; Orn = NCCC[CH](N)C(=O)O

Tests used:
Staphylococcus aureus [1] = test: Antibacterial activity against methicillin-resistant Staphylococcus aureus PGI/ DML03149 clinical isolate after 18 hrs by micro dilution broth assay; type: functional; conditions: PGI/ DML03149, 18 h
Staphylococcus aureus [2] = test: Antibacterial activity against Staphylococcus aureus MTCC 3160 after 18 hrs by micro dilution broth assay; type: functional; conditions: MTCC 3160, 18 h
How it was run: (§1)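 Broth microdilution (modified CLSI): mid-log inoculum at 10^5 CFU/mL in Mueller-Hinton broth; serial 2-fold dilutions of sample in 0.001% acetic acid with 0.2% BSA added. Incubated overnight at 37 °C with agitation; A600 read at 18 h. Drug-free culture and uninoculated broth as controls; triplicate.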

Aspergillus niger = test: Antifungal activity against Aspergillus niger ATCC 64028 after 24 hrs by M27-A method; type: functional; conditions: ATCC 64028, 24 h
How it was run: (§2)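 Fungi at 2.5×10^3 cfu/mL in RPMI 1640 (L-glutamine, no glucose or NaHCO3, buffered pH 7.0 with 0.165 M MOPS), mixed 1:1 with serial 2-fold aqueous dilutions. Incubated at 37 °C with shaking, 24 h for Aspergillus, 48-72 h for Candida and Cryptococcus; A600 read. MIC taken as lowest concentration with no growth.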

Candida albicans [3] = test: Antifungal activity against fluconazole-resistant Candida albicans PGI/ DML0109 clinical isolate after 48 to 72 hrs by M27-A method; type: functional
How it was run: (§3)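 Fungi at 2.5×10^3 cfu/mL in RPMI 1640 (L-glutamine, no glucose or NaHCO3, pH 7.0 with 0.165 M MOPS). Mixed 1:1 with serial 2-fold dilutions in water, incubated at 37 °C with shaking, 24 h for A. fumigatus and 48–72 h for C. albicans. Growth read by absorbance at 600 nm. MIC taken as the lowest concentration with no growth.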

Pseudomonas aeruginosa = test: Antibacterial activity against Pseudomonas aeruginosa MTCC 2295 after 18 hrs by micro dilution broth assay; type: functional; conditions: MTCC 2295, 18 h; how it was run: as §1
Aspergillus fumigatus [4] = test: Antifungal activity against Aspergillus fumigatus ATCC 42203 after 24 hrs by M27-A method; type: functional; conditions: ATCC 42203, 24 h; how it was run: as §2
Aspergillus fumigatus [5] = test: Antifungal activity against fluconazole-resistant Aspergillus fumigatus IGMC/LM1/0336 after 24 hrs by M27-A method; type: functional; conditions: IGMC/LM1/0336, 24 h; how it was run: as §3
Bacillus subtilis = test: Antibacterial activity against Bacillus subtilis MTCC 2763 after 18 hrs by micro dilution broth assay; type: functional; conditions: MTCC 2763, 18 h; how it was run: as §1
Escherichia coli [6] = test: Antibacterial activity against imipenem-resistant Escherichia coli PGI/ DML02292 clinical isolate after 18 hrs by micro dilution broth assay; type: functional; conditions: PGI/ DML02292, 18 h
Candida albicans [7] = test: Antifungal activity against Candida albicans ATCC 24433 after 48 to 72 hrs by M27-A method; type: functional; how it was run: as §2
Cryptococcus neoformans = test: Antifungal activity against Cryptococcus neoformans ATCC 2344 after 48 to 72 hrs by M27-A method; type: functional; how it was run: as §2
[8] = Hemolytic activity in human RBCs; type: ADME, cell-based, Erythrocyte; conditions: red blood cells (RBCs)
How it was run: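 Washed fresh human erythrocytes, 4% (v/v) in PBS (35 mM phosphate, 150 mM NaCl, pH 7.2), mixed 1:1 with 2-fold dilutions in PBS. Incubated 1 h at 37 °C without agitation, then centrifuged at 1000 g for 5 min. Supernatant hemoglobin read at 440 nm; % hemolysis = 100(A−A0)/(At−A0).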

Escherichia coli [9] = test: Antibacterial activity against Escherichia coli MTCC 0723 after 18 hrs by micro dilution broth assay; type: functional; conditions: MTCC 0723, 18 h; how it was run: as §1
[10] = Therapeutic index, ratio of HC50 for human RBCs to MIC for Staphylococcus aureus MTCC 3160; conditions: red blood cells (RBCs), read-out: TI
[11] = Therapeutic index, ratio of HC50 for human RBCs to MIC for Escherichia coli MTCC 0723; conditions: red blood cells (RBCs), read-out: TI

Row | Compound | MIC (Staphylococcus aureus [1]) [µg/mL] | MIC (Staphylococcus aureus [2]) [µg/mL] | MIC (Aspergillus niger) [µg/mL] | MIC (Candida albicans [3]) [µg/mL] | MIC (Pseudomonas aeruginosa) [µg/mL] | MIC (Aspergillus fumigatus [4]) [µg/mL] | MIC (Aspergillus fumigatus [5]) [µg/mL] | MIC (Bacillus subtilis) [µg/mL] | MIC (Escherichia coli [6]) [µg/mL] | MIC (Candida albicans [7]) [µg/mL] | MIC (Cryptococcus neoformans) [µg/mL] | HC50 [8] [µg/mL] | MIC (Escherichia coli [9]) [µg/mL] | selectivity ratio [10] | selectivity ratio [11]
1 | CCCCCCCCCC(=O)Nc1cccc(C(=O)NC(CCCN)C(=O)NC(CCCN)C(=O)NC(CCCN)C(N)=O)c1 (configuration not stated) | 50 (≈ 79 µM) | 31.2 (≈ 49.3 µM) | 50 (≈ 79 µM) | 75 (≈ 119 µM) | 50 (≈ 79 µM) | 31.5 (≈ 49.8 µM) | 30 (≈ 47.4 µM) | 125 (≈ 198 µM) | 70 (≈ 111 µM) | 62.5 (≈ 98.8 µM) | 75 (≈ 119 µM) | > 1000 | 62.5 (≈ 98.8 µM) | – | –
2 | CCCCCCCCCCCC(=O)Nc1cccc(C(=O)NC(CCCN)C(=O)NC(CCCN)C(=O)NC(CCCN)C(N)=O)c1 (configuration not stated) | 12 (≈ 18.2 µM) | 6.25 (≈ 9.46 µM) | 15 (≈ 22.7 µM) | 15 (≈ 22.7 µM) | 4.5 (≈ 6.81 µM) | 10 (≈ 15.1 µM) | 12.5 (≈ 18.9 µM) | 100 (≈ 151 µM) | 10.5 (≈ 15.9 µM) | 15.5 (≈ 23.5 µM) | 12.5 (≈ 18.9 µM) | 900 | 12.5 (≈ 18.9 µM) | 144 | 72
3 | CCCCCCCCCCCCCC(=O)Nc1cccc(C(=O)NC(CCCN)C(=O)NC(CCCN)C(=O)NC(CCCN)C(N)=O)c1 (configuration not stated) | 4.5 (≈ 6.53 µM) | 3.1 (≈ 4.5 µM) | 5 (≈ 7.26 µM) | 6.25 (≈ 9.07 µM) | 2.5 (≈ 3.63 µM) | 4.5 (≈ 6.53 µM) | 6.25 (≈ 9.07 µM) | 15.5 (≈ 22.5 µM) | 4 (≈ 5.81 µM) | 5.5 (≈ 7.98 µM) | 10 (≈ 14.5 µM) | 750 | 2.25 (≈ 3.27 µM) | 242 | 333
4 | CCCCCCCCCCCCCCCC(=O)Nc1cccc(C(=O)NC(CCCN)C(=O)NC(CCCN)C(=O)NC(CCCN)C(N)=O)c1 (configuration not stated) | 5 (≈ 6.97 µM) | 5 (≈ 6.97 µM) | 4.25 (≈ 5.93 µM) | 3.5 (≈ 4.88 µM) | 5.5 (≈ 7.67 µM) | 3.5 (≈ 4.88 µM) | 5 (≈ 6.97 µM) | 20 (≈ 27.9 µM) | 4.5 (≈ 6.28 µM) | 3 (≈ 4.18 µM) | 3.5 (≈ 4.88 µM) | 450 | 3.5 (≈ 4.88 µM) | 90 | 129
5 | CCCCCCCCCCCCCCCCCC(=O)Nc1cccc(C(=O)NC(CCCN)C(=O)NC(CCCN)C(=O)NC(CCCN)C(N)=O)c1 (configuration not stated) | 10.5 (≈ 14.1 µM) | 12.5 (≈ 16.8 µM) | 3.5 (≈ 4.7 µM) | 2 (≈ 2.68 µM) | 10 (≈ 13.4 µM) | 2 (≈ 2.68 µM) | 2.5 (≈ 3.36 µM) | 25 (≈ 33.6 µM) | 7.5 (≈ 10.1 µM) | 2.25 (≈ 3.02 µM) | 6.5 (≈ 8.72 µM) | 250 | 6.25 (≈ 8.39 µM) | 20 | 40
6 | CCCCCCCCCCCC(=O)Nc1cccc(C(=O)NC(CCCN)C(=O)NC(CCCN)C(=O)NC(CCCN)C(=O)NC(CCCN)C(N)=O)c1 (configuration not stated) ({Lauroyl-3Abz}-[Orn][Orn][Orn][Orn]-NH2; configuration not given here) | 3.25 (≈ 4.19 µM) | 2.5 (≈ 3.23 µM) | 6.25 (≈ 8.06 µM) | 7.5 (≈ 9.68 µM) | 1.5 (≈ 1.94 µM) | 5 (≈ 6.45 µM) | 5.5 (≈ 7.1 µM) | 15.5 (≈ 20 µM) | 5.5 (≈ 7.1 µM) | 5.5 (≈ 7.1 µM) | 10.5 (≈ 13.5 µM) | 750 | 1.5 (≈ 1.94 µM) | 300 | 500
7 | C[C@@H]1[C@H](O)[C@@H](C)/C=C/C=C/C=C/C=C/C=C/C=C/C=C/[C@H](O[C@@H]2O[C@H](C)[C@@H](O)[C@H](N)[C@@H]2O)C[C@@H]2O[C@](O)(C[C@@H](O)C[C@@H](O)[C@H](O)CC[C@@H](O)C[C@@H](O)CC(=O)O[C@H]1C)C[C@H](O)[C@H]2C(=O)O [AMPHOTERICIN B] | – | – | 0.5 (≈ 0.541 µM) | 0.7 (≈ 0.758 µM) | – | 0.3 (≈ 0.325 µM) | 0.9 (≈ 0.974 µM) | – | – | 0.5 (≈ 0.541 µM) | 0.3 (≈ 0.325 µM) | – | – | – | –
8 | O=C(O)c1cn(C2CC2)c2cc(N3CCNCC3)c(F)cc2c1=O [CIPROFLOXACIN] | – | 0.2 (≈ 0.604 µM) | – | – | 0.3 (≈ 0.905 µM) | – | – | 0.5 (≈ 1.51 µM) | – | – | – | – | – | – | –
